The text below walks through data of ChEMBL document CHEMBL1146134, “Synthesis and antifungal activity of 6-hydroxycinnolines” (2006).

Converted amounts (≈) assume the structure as drawn.

What all share (assay type): functional
The test system of one assay is Candida tropicalis. In words: Antifungal activity against Candida tropicalis KCCM 50662. An outline of the steps:
(§1)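 Twofold broth dilution MIC in modified Sabouraud dextrose broth. Inoculum approximately 1 × 10⁵ cells/mL. Final agent concentrations ranged 0.2 to 100. Incubated at 37 °C and read after 1 day. MIC determined against 5-fluorocytosine as standard.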

A further assay deals with Candida albicans. In words: Antifungal activity against Candida albicans KCCM 50235. An outline of the steps: as §1
Another assay deals with Pichia kudriavzevii. In words: Antifungal activity against Candida krusei KCCM 11655. An outline of the steps:
as §1

The next assay deals with Cryptococcus neoformans. The assay is described as follows: Antifungal activity against Cryptococcus neoformans KCCM 50564. An outline of the steps:
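Growth inhibition measured as MIC by twofold broth dilution in modified Sabouraud dextrose broth. Inoculum near 1 × 10⁵ cells/mL. Final agent concentrations spanned 0.2 to 100. 5-Fluorocytosine was run as standard.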

For the next assay, the system named is Aspergillus niger. The assay is described as follows: Antifungal activity against Aspergillus niger KCTC 1231. An outline of the steps:
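MIC by twofold serial dilution in modified Sabouraud dextrose broth, with roughly 1 × 10⁵ cells/mL inoculum. Final test concentrations ranged 0.2 to 100. Plates held at 37 °C and read after 2 days. 5-Fluorocytosine served as reference agent.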

For orientation: MIC means the smallest concentration in the dilution series that meets the test's criterion for growth inhibition.

As to `COC(=O)C(C#N)C1=C(Sc2ccc(C)cc2)C(=O)C(C)=C(C)C1=O` (stereo not given), the MIC is above 50 mg/L with Candida tropicalis; above 50 mg/L with Candida albicans; 50 mg/L (≈ 141 µM) with Pichia kudriavzevii; 50 mg/L (≈ 141 µM) against Cryptococcus neoformans; above 50 mg/L against Aspergillus niger.

`COC(=O)c1c(N)nnc2c(C)c(C)c(O)c(Sc3ccc(C)cc3)c12`: the MIC in the assay with Candida tropicalis was 25 mg/L (≈ 67.7 µM); with Candida albicans it was above 50 mg/L; in the assay on Pichia kudriavzevii, 3.2 mg/L (≈ 8.66 µM); in the assay on Cryptococcus neoformans, 6.3 mg/L (≈ 17.1 µM); with Aspergillus niger, 25 mg/L (≈ 67.7 µM).

With `COC(=O)c1c(N)nnc2c(C)c(C)c(O)c(Sc3cccc(C)c3)c12`, the MIC in the assay on Candida tropicalis was above 50 mg/L; in the assay on Candida albicans, above 50 mg/L; against Pichia kudriavzevii it was above 50 mg/L; in the assay on Cryptococcus neoformans, 1.6 mg/L (≈ 4.33 µM); against Aspergillus niger, above 50 mg/L.

As to `COC(=O)c1c(N)nnc2c(C)c(C)c(O)c(Sc3ccc(C)c(C)c3)c12`, the MIC in the assay on Candida tropicalis is 25 mg/L (≈ 65.2 µM); in the assay with Candida albicans, above 50 mg/L; with Pichia kudriavzevii, 3.2 mg/L (≈ 8.34 µM); against Cryptococcus neoformans it was 1.6 mg/L (≈ 4.17 µM); with Aspergillus niger it was 12.5 mg/L (≈ 32.6 µM).

For the molecule `COC(=O)C(C#N)C1=C(Sc2cccc(F)c2)C(=O)C(C)=C(C)C1=O` (stereo not given), the minimal inhibitory concentration (MIC) against Candida tropicalis came out at 50 mg/L (≈ 139 µM); against Candida albicans it was 50 mg/L (≈ 139 µM); in the assay on Pichia kudriavzevii, 25 mg/L (≈ 69.6 µM); against Cryptococcus neoformans, 50 mg/L (≈ 139 µM); against Aspergillus niger, 50 mg/L (≈ 139 µM).

As for `COC(=O)C(C#N)C1=C(Sc2ccc(C)c(C)c2)C(=O)C(C)=C(C)C1=O` (stereo not given), the MIC is 50 mg/L (≈ 135 µM) against Candida tropicalis; 50 mg/L (≈ 135 µM) against Candida albicans; above 50 mg/L in the assay with Pichia kudriavzevii; above 50 mg/L against Cryptococcus neoformans; 50 mg/L (≈ 135 µM) against Aspergillus niger.

Turning to `COC(=O)c1c(N)nnc2c(C)c(C)c(O)c(Cl)c12`, the MIC was 50 mg/L (≈ 177 µM) against Candida tropicalis; above 50 mg/L in the assay on Candida albicans; 25 mg/L (≈ 88.7 µM) against Pichia kudriavzevii; 25 mg/L (≈ 88.7 µM) against Cryptococcus neoformans; 6.3 mg/L (≈ 22.4 µM) in the assay on Aspergillus niger.

In the case of `COC(=O)C(C#N)C1=C(Sc2ccccc2)C(=O)C(C)=C(C)C1=O` (stereo not given), the MIC is 50 mg/L (≈ 146 µM) against Candida tropicalis; 50 mg/L (≈ 146 µM) against Candida albicans; 50 mg/L (≈ 146 µM) with Pichia kudriavzevii; 12.5 mg/L (≈ 36.6 µM) in the assay on Cryptococcus neoformans; 50 mg/L (≈ 146 µM) with Aspergillus niger.

As to `COC(=O)C(C#N)C1=C(Sc2cccc(C)c2)C(=O)C(C)=C(C)C1=O` (stereo not given), the MIC with Candida tropicalis is above 50 mg/L; against Candida albicans it was above 50 mg/L; in the assay on Pichia kudriavzevii, 1.6 mg/L (≈ 4.5 µM); in the assay on Cryptococcus neoformans, 50 mg/L (≈ 141 µM); in the assay on Aspergillus niger it was above 50 mg/L.

With `COC(=O)C(C#N)C1=C(Cl)C(=O)C(C)=C(C)C1=O` (stereo not given), the MIC with Candida tropicalis worked out at 50 mg/L (≈ 187 µM); in the assay with Candida albicans, 50 mg/L (≈ 187 µM); against Pichia kudriavzevii, 25 mg/L (≈ 93.4 µM); in the assay with Cryptococcus neoformans, 6.3 mg/L (≈ 23.5 µM); against Aspergillus niger, 25 mg/L (≈ 93.4 µM).

For the molecule `COC(=O)c1c(N)nnc2c(C)c(C)c(O)c(Sc3ccccc3)c12`, the MIC with Candida tropicalis was 25 mg/L (≈ 70.3 µM); with Candida albicans, above 50 mg/L; in the assay on Pichia kudriavzevii, 6.3 mg/L (≈ 17.7 µM); with Cryptococcus neoformans it was 1.6 mg/L (≈ 4.5 µM); in the assay with Aspergillus niger, 12.5 mg/L (≈ 35.2 µM).

Turning to `COC(=O)c1c(N)nnc2c(C)c(C)c(O)c(Sc3cccc(F)c3)c12`, the MIC in the assay on Candida tropicalis is 50 mg/L (≈ 134 µM); in the assay with Candida albicans, above 50 mg/L; in the assay with Pichia kudriavzevii it was 25 mg/L (≈ 67 µM); against Cryptococcus neoformans, 6.3 mg/L (≈ 16.9 µM); with Aspergillus niger, 1.6 mg/L (≈ 4.28 µM).

Regarding `Nc1nc(=O)[nH]cc1F` [FLUCYTOSINE], the MIC in the assay on Candida tropicalis turned out to be 12.5 mg/L (≈ 96.8 µM); against Candida albicans it was 6.3 mg/L (≈ 48.8 µM); in the assay on Pichia kudriavzevii, 6.3 mg/L (≈ 48.8 µM); against Cryptococcus neoformans, 12.5 mg/L (≈ 96.8 µM); in the assay with Aspergillus niger, 12.5 mg/L (≈ 96.8 µM).
